We go through 2 molecules from ChEMBL document CHEMBL4145611, “Discovery of Marinoquinolines as Potent and Fast-Acting Plasmodium falciparum Inhibitors with in Vivo Activity” (J Med Chem, 2018).

pEC50, pIC50: −log10 of the molar value. Activity calls are given as the source filed them. No cut-off for these calls is given here.

The pEC50 is the EC50 on a negative log10 scale, so that one unit is a factor of ten. In general, pIC50 refers to the negative decadic logarithm of the IC50, by convention in mol/L.

For series [1], the system named is Plasmodium berghei. Nature of the series: Antiplasmodial activity against Plasmodium berghei NK65 infected in Swiss mouse assessed as reduction in parasitemia at 20 mg/kg, po administered via gavage for 3 consecutive days post infection measured on day 7 post infection relative to control. The class given is functional. Further details: scale not given: the % may be the effect or the level left. The method, boiled down:
(§1)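 P. berghei NK65 suppressive test: adult Swiss outbred mice (20±2 g) inoculated ip with 1×10^5 infected red cells, randomized to groups, dosed daily for three days by oral gavage or ip injection with test compound at 50 mg/kg in 3% (v/v) DMSO; CQ 20 mg/kg and vehicle groups in parallel. Giemsa-stained tail-blood smears on days 5, 7, 9; inhibition = [(C−T)/C]×100 versus untreated control.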

Series [2] has as its system Plasmodium falciparum. Nature of the series: Plasmodicidal activity against Plasmodium falciparum 3D7A infected in erythrocytes assessed as parasite survival at 10 times IC50 pre-incubated for 24 hrs followed by compound washout and measured after 24 hrs by […] incorporation assay (reference value: 100%). The class given is functional.
The subject of series [3] is Plasmodium berghei. Nature of the series: Antiplasmodial activity against Plasmodium berghei NK65 infected in Swiss mouse assessed as reduction in parasitemia at 20 mg/kg, ip administered for 3 consecutive days post infection measured on day 9 post infection relative to control. The class given is functional. Also on record: scale not given: the % may be the effect or the level left. A digest of the protocol:
as §1

In series [4] the test system is Plasmodium berghei. Nature of the series: Antiplasmodial activity against Plasmodium berghei NK65 infected in Swiss mouse assessed as reduction in parasitemia at 20 mg/kg, ip administered for 3 consecutive days post infection measured on day 7 post infection relative to control. Further details: scale not given: the % may be the effect or the level left. The class given is functional. The method, boiled down:
as §1

The test system of series [5] is Plasmodium berghei. The experiment in a line: Antiplasmodial activity against Plasmodium berghei NK65 infected in Swiss mouse assessed as reduction in parasitemia at 20 mg/kg, po administered via gavage for 3 consecutive days post infection measured on day 5 post infection relative to control. Also on record: scale not given: the % may be the effect or the level left. It is filed as functional. The method, boiled down: as §1

Series [6] concerns Plasmodium berghei. Nature of the series: Antiplasmodial activity against Plasmodium berghei NK65 infected in Swiss mouse assessed as assessed as mouse survival at 20 mg/kg, ip administered for 3 consecutive days post infection measured on day 9 post infection (reference value: 19 +/- 5 days). It is filed as functional.
Series [7] deals with Plasmodium berghei. The experiment in a line: Antiplasmodial activity against Plasmodium berghei NK65 infected in Swiss mouse assessed as reduction in parasitemia at 20 mg/kg, po administered via gavage for 3 consecutive days post infection measured on day 9 post infection relative to control. It is filed as functional. Also on record: scale not given: the % may be the effect or the level left. The method, boiled down: as §1

The subject of series [8] is Plasmodium berghei. The experiment in a line: Antiplasmodial activity against Plasmodium berghei NK65 infected in Swiss mouse assessed as assessed as mouse survival at 20 mg/kg, po administered via gavage for 3 consecutive days post infection measured on day 9 post infection (reference value: 19 +/- 5 days). It is filed as functional.
Series [9] concerns Plasmodium falciparum. The experiment in a line: Plasmodicidal activity against Plasmodium falciparum 3D7A infected in erythrocytes assessed as parasite survival at 10 times IC50 pre-incubated for 48 hrs followed by compound washout and measured after 24 hrs by […] incorporation assay (reference value: 100%). It is filed as functional.
For a further series, the system named is HepG2. The experiment in a line: Cytotoxicity against human HepG2 cells assessed as reduction in cell viability after 24 hrs by MTT assay. The class given is cell-based. As to conditions: HepG2, 24 h. A digest of the protocol:
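HepG2 cells in RPMI-1640 with 10% heat-inactivated serum, seeded 5×10^3 per well, allowed to adhere 18 h at 37 °C, then exposed to compound (400–6.2 µM) for 24 h at 37 °C, 5% CO2. MTT (5 mg/mL) for 3 h, formazan dissolved in DMSO, absorbance 570 nm with 630 nm background; viability as percent of untreated control.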

Series [10] deals with Plasmodium berghei. Nature of the series: Antiplasmodial activity against Plasmodium berghei NK65 infected in Swiss mouse assessed as reduction in parasitemia at 20 mg/kg, ip administered for 3 consecutive days post infection measured on day 5 post infection relative to control. It is filed as functional. Also on record: scale not given: the % may be the effect or the level left. The method, boiled down: as §1

Series [11] has as its system Plasmodium falciparum. The experiment in a line: Antiplasmodial activity against chloroquine-sensitive trophozoite form of Plasmodium falciparum 3D7 infected in RBC after 72 hrs by SYBR green assay. As to conditions: 3D7, Erythrocyte. It is filed as functional, organism-based. A digest of the protocol:
(§2)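 Sorbitol-synchronized 3D7 cultures of each stage (or asynchronous) diluted to 0.5% parasitemia, 2% hematocrit, exposed to graded compound concentrations (0.05% DMSO) for 72 h in triplicate. Read-out: lysis buffer (20 mM Tris pH 7.5, 5 mM EDTA, 0.008% saponin, 0.08% Triton X-100) with SYBR green I 1:20000, fluorescence 485/535 nm, uninfected erythrocytes as background; IC50 by curve fitting versus drug-free growth.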

The subject of series [12] is Plasmodium berghei. The experiment in a line: Antiplasmodial activity against Plasmodium berghei NK65 infected in Swiss mouse assessed as reduction in parasitemia at 50 mg/kg, po administered via gavage for 3 consecutive days post infection measured on day 9 post infection relative to control. It is filed as functional. Also on record: scale not given: the % may be the effect or the level left. The method, boiled down: as §1

Series [13] concerns Plasmodium falciparum. The experiment in a line: Antiplasmodial activity against chloroquine-sensitive schizont form of Plasmodium falciparum 3D7 infected in RBC after 72 hrs by SYBR green assay. The class given is functional, organism-based. As to conditions: 3D7, Erythrocyte. A digest of the protocol: as §2
The subject of series [14] is Plasmodium berghei. The experiment in a line: Antiplasmodial activity against Plasmodium berghei NK65 infected in Swiss mouse assessed as reduction in parasitemia at 50 mg/kg, po administered via gavage for 3 consecutive days post infection measured on day 5 post infection relative to control. The class given is functional. Further details: scale not given: the % may be the effect or the level left. A digest of the protocol: as §1

Series [15] in a line: Therapeutic index, ratio of EC50 for human HepG2 cells to IC50 for chloroquine-sensitive blood parasite forms of Plasmodium falciparum 3D7. It is filed as toxicity. The settings on record: read-out: TI.
For series [16], the system named is Plasmodium berghei. Nature of the series: Antiplasmodial activity against Plasmodium berghei NK65 infected in Swiss mouse assessed as reduction in parasitemia at 50 mg/kg, po administered via gavage for 3 consecutive days post infection measured on day 7 post infection relative to control. It is filed as functional. Also on record: scale not given: the % may be the effect or the level left. A digest of the protocol:
as §1

Series [17] has as its system Plasmodium berghei. Nature of the series: Antiplasmodial activity against Plasmodium berghei NK65 infected in Swiss mouse assessed as mouse survival at 50 mg/kg, po administered for 3 consecutive days post infection measured on day 9 post infection (reference value: 19 +/- 5 days). It is filed as functional.
A short description of series [18]: Metabolic stability in rat liver microsomes assessed as compound remaining at 4 uM after 30 mins in presence of NADPH by HPLC analysis. The class given is ADME, microsome. As to conditions: read-out: Stability. The method, boiled down: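 Rat pooled liver microsomes (final 2 mg/mL protein) in 0.1 M phosphate buffer pH 7.4 with 30 mM MgCl2 and 10 mM NADPH; compounds at 4 µM final; verapamil 0.1 mM positive control. Reactions quenched with ice-cold acetonitrile at set times; parent remaining measured by LC-MS/MS; first-order depletion rate used to derive half-life.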
In general terms: Liver microsomes are a subcellular fraction often used to study metabolism.

Series [19] deals with Plasmodium falciparum. Nature of the series: Antiplasmodial activity against chloroquine-sensitive blood parasite forms of Plasmodium falciparum 3D7 infected in RBC by SYBR green assay. It is filed as functional, organism-based. As to conditions: 3D7, Erythrocyte, read-out: IC50. The method, boiled down: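 3D7 blood-stage cultures, sorbitol-synchronized twice beforehand, used at 5-10% parasitemia with >80% rings, diluted to 0.5% parasitemia and 2% hematocrit with graded compound (0.05% DMSO), triplicate; artesunate and chloroquine controls. SYBR green I lysis-buffer fluorescence at 485/535 nm; IC50 from curve fit relative to drug-free medium.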

Series [20] concerns Plasmodium falciparum. The experiment in a line: Antiplasmodial activity against early ring stage form of Plasmodium falciparum assessed as induction of alterations in parasite morphology at 10 times IC50 concentration after 8 to 16 hrs by microscopic analysis. The class given is functional, organism-based.
The subject of series [21] is Plasmodium falciparum. Nature of the series: Antiplasmodial activity against chloroquine-sensitive asynchronous form of Plasmodium falciparum 3D7 infected in RBC after 72 hrs by SYBR green assay. The class given is functional, organism-based. As to conditions: 3D7, Erythrocyte. The method, boiled down:
as §2

Series [22] relates to Plasmodium falciparum. Nature of the series: Antiplasmodial activity against chloroquine-sensitive ring form of Plasmodium falciparum 3D7 infected in RBC after 72 hrs by SYBR green assay. The settings on record: 3D7, Erythrocyte. The class given is functional, organism-based. The method, boiled down: as §2

As to `CCN(CC)CCCC(C)Nc1ccnc2cc(Cl)ccc12` (centres undefined) [CHLOROQUINE], the Activity with Plasmodium berghei [1], in the series on Plasmodium berghei [3], with Plasmodium berghei [4], in the series with Plasmodium berghei [5], in the series with Plasmodium berghei [7] and in the series on Plasmodium berghei [10] was 100% each time. Also, the Survival with Plasmodium falciparum [2] is 16%; with Plasmodium berghei [6] it was above 30 days; in the series with Plasmodium berghei [8] it was above 30 days; in the series on Plasmodium falciparum [9], 8%. The pEC50 in the series with HepG2 is 3.42.
For `COc1ccc2c(c1)nc(CC(C)C)c1[nH]ccc12`, the negative-log IC50 (pIC50) in the series on Plasmodium falciparum [11] was 6.38; with Plasmodium falciparum [13], 6.40; in the series with Plasmodium falciparum [19], 6.30; with Plasmodium falciparum [21], 6.38; with Plasmodium falciparum [22], 6.30. In addition, the Activity with Plasmodium berghei [12], in the series with Plasmodium berghei [14] and in the series with Plasmodium berghei [16] was 0% throughout. For the same molecule, the selectivity ratio in [15] is above 70. Also, the Survival in the series on Plasmodium berghei [17] was 23 days. In [18], the remaining at 0.5 h, 4 µM stood at 24%. The result in the series with Plasmodium falciparum [20] was Active. For the same molecule, the negative logarithm of the EC50 (pEC50) in the series with HepG2 was 4.46.
